For one test, the system named is Klebsiella oxytoca. Briefly: In vitro for antibacterial activity against Klebsiella oxytoca 1082E. It is filed as functional.
In another test the test system is Pseudomonas aeruginosa. The test can be described thus: In vitro for antibacterial activity against Pseudomonas aeruginosa 799/61. It is filed as functional.
The subject of the next test is Enterobacter cloacae. The test can be described thus: In vitro for antibacterial activity against Enterobacter cloacae P99. Type of test: functional.
Another test has as its system Bacillus subtilis. Briefly: In vitro for antibacterial activity against Bacillus subtilis ATCC 585369. Type of test: functional.
Test [1] relates to Escherichia coli. Briefly: In vitro for antibacterial activity against Escherichia coli B (Ec(B)). It is filed as functional.
The subject of the next test is Staphylococcus aureus. The test can be described thus: In vitro for antibacterial activity against Staphylococcus aureus 887. It is filed as functional.
The subject of the next test is Micrococcus luteus. The test can be described thus: In vitro for antibacterial activity against Micrococcus luteus ATCC 8340. Type of test: functional.
The test system of test [2] is Escherichia coli. The test can be described thus: In vitro for antibacterial activity against Escherichia coli 1527E (Ec(C)). Type of test: functional.
Test [3] deals with Staphylococcus haemolyticus. The test can be described thus: In vitro for antibacterial activity against Staphylococcus haemolyticus 75 (quinolone-resistant). Type of test: functional.
The target of test [4] is DNA gyrase (Escherichia coli) (UniProt P0AES6+P0AES4). The test can be described thus: Inhibitory activity against Escherichia coli DNA gyrase (represented as MNEC). Type of test: protein-complex assay. The gist of the method:
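Supercoiling assay. Gyrase subunits mixed equimolar and reconstituted to A2B2 for 30 min at 25 °C. Compound 0.1–100 µg/mL, 37 °C, 30 min. Read on 0.8% agarose gel; MNEC = highest concentration leaving all DNA fully supercoiled.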

For test [5], the system named is Escherichia coli. The test can be described thus: In vitro for antibacterial activity against Escherichia coli 1346 (Ec(A)). It is filed as functional.

Molecules are shown by their SMILES. Values after ≈ are worked out from the molar mass of the structure shown.

As a reminder, the MIC is the smallest concentration in the dilution series that meets the test's criterion for growth inhibition. Lower therefore signals a more susceptible organism. For `CNn1c(=O)cc2n(C3CC3)c3cc(N4CCNCC4)c(F)cc3n2c1=O`, the MIC was determined as 8 µg/mL (≈ 21.5 µM) in the test with Klebsiella oxytoca; 32 µg/mL (≈ 85.9 µM) in the test with Pseudomonas aeruginosa; 4 µg/mL (≈ 10.7 µM) in the test on Enterobacter cloacae; 8 µg/mL (≈ 21.5 µM) against Bacillus subtilis; 0.5 µg/mL (≈ 1.34 µM) against Escherichia coli [1]; 16 µg/mL (≈ 43 µM) with Staphylococcus aureus. In addition, the minimum inhibitory concentration (MIC) worked out at 128 µg/mL (≈ 344 µM) with Micrococcus luteus, 8 µg/mL (≈ 21.5 µM) in the test with Escherichia coli [2], 128 µg/mL (≈ 344 µM) in test [3] and 1 µg/mL (≈ 2.69 µM) in the test on Escherichia coli [5]. In addition, in test [4], the MNEC amounted to 0.1 µg/mL.
Regarding `CN(C)n1c(=O)cc2n(C3CC3)c3cc(N4CCNCC4)c(F)cc3n2c1=O`, the minimal inhibitory concentration (MIC) is 32 µg/mL (≈ 82.8 µM) with Klebsiella oxytoca; 64 µg/mL (≈ 166 µM) in the test on Pseudomonas aeruginosa; 32 µg/mL (≈ 82.8 µM) against Enterobacter cloacae; 4 µg/mL (≈ 10.4 µM) against Bacillus subtilis; 1 µg/mL (≈ 2.59 µM) with Escherichia coli [1]; 16 µg/mL (≈ 41.4 µM) in the test with Staphylococcus aureus. The MIC was more than 128 µg/mL with Micrococcus luteus, 32 µg/mL (≈ 82.8 µM) with Escherichia coli [2], more than 128 µg/mL in test [3] and 8 µg/mL (≈ 20.7 µM) against Escherichia coli [5]. Moreover, in test [4], the MNEC was 0.5 µg/mL.
`CCn1cc(C(=O)O)c(=O)c2cc(F)c(N3CCNCC3)cc21` [NORFLOXACIN]: the MIC against Klebsiella oxytoca was 0.25 µg/mL (≈ 0.783 µM); against Pseudomonas aeruginosa it was 1 µg/mL (≈ 3.13 µM); in the test on Enterobacter cloacae, 0.25 µg/mL (≈ 0.783 µM); against Bacillus subtilis, 1 µg/mL (≈ 3.13 µM); in the test on Escherichia coli [1], 0.12 µg/mL (≈ 0.376 µM); with Staphylococcus aureus it was 4 µg/mL (≈ 12.5 µM). Besides, the MIC is 32 µg/mL (≈ 100 µM) against Micrococcus luteus, 0.12 µg/mL (≈ 0.376 µM) in the test on Escherichia coli [2], more than 64 µg/mL in test [3] and 0.12 µg/mL (≈ 0.376 µM) with Escherichia coli [5].
`CCn1c2cc(N3CCNCC3)c(F)cc2n2c(=O)n(O)c(=O)cc12`: the minimum inhibitory concentration (MIC) in the test on Klebsiella oxytoca is 16 µg/mL (≈ 46.1 µM); with Pseudomonas aeruginosa, 4 µg/mL (≈ 11.5 µM); in the test with Enterobacter cloacae, 8 µg/mL (≈ 23 µM); against Bacillus subtilis, 32 µg/mL (≈ 92.1 µM); with Escherichia coli [1], 8 µg/mL (≈ 23 µM); in the test on Staphylococcus aureus, more than 64 µg/mL. In addition, the MIC with Micrococcus luteus is 32 µg/mL (≈ 92.1 µM); against Escherichia coli [2], 32 µg/mL (≈ 92.1 µM); in [3] it was more than 64 µg/mL; in the test on Escherichia coli [5], 8 µg/mL (≈ 23 µM). The MNEC in test [4] worked out at 1 µg/mL.
Regarding `CCn1c2cc(N3CCN(C)CC3)c(F)cc2n2c(=O)[nH]c(=O)cc12`, the MIC against Klebsiella oxytoca is more than 32 µg/mL; against Pseudomonas aeruginosa it was more than 32 µg/mL; against Enterobacter cloacae, 16 µg/mL (≈ 46.3 µM); with Bacillus subtilis, 16 µg/mL (≈ 46.3 µM); with Escherichia coli [1] it was 2 µg/mL (≈ 5.79 µM); in the test on Staphylococcus aureus it was more than 32 µg/mL. Also, the results for the MIC against Micrococcus luteus, in the test on Escherichia coli [2] and against Escherichia coli [5] were more than 32 µg/mL, 32 µg/mL (≈ 92.7 µM) and 16 µg/mL (≈ 46.3 µM), respectively. The MNEC in test [4] came to 2 µg/mL.
Regarding `CCn1c2cc(N3CCNCC3)c(F)cc2n2c(=O)[nH]c(=O)cc12`, the MIC is more than 64 µg/mL in the test on Klebsiella oxytoca; more than 64 µg/mL in the test with Pseudomonas aeruginosa; 64 µg/mL (≈ 193 µM) against Enterobacter cloacae; 64 µg/mL (≈ 193 µM) with Bacillus subtilis; 8 µg/mL (≈ 24.1 µM) in the test on Escherichia coli [1]; more than 64 µg/mL with Staphylococcus aureus. The MIC against Micrococcus luteus was more than 64 µg/mL; in the test on Escherichia coli [2], more than 64 µg/mL; in the test on Escherichia coli [5], 16 µg/mL (≈ 48.3 µM). Moreover, the MNEC in [4] amounted to 1 µg/mL.
`CN1CCN(c2cc3c(cc2F)n2c(=O)n(O)c(=O)cc2n3C2CC2)CC1`: the MIC was 0.25 µg/mL (≈ 0.67 µM) in the test with Klebsiella oxytoca; 2 µg/mL (≈ 5.36 µM) in the test on Pseudomonas aeruginosa; 0.12 µg/mL (≈ 0.321 µM) in the test with Enterobacter cloacae; 2 µg/mL (≈ 5.36 µM) in the test on Bacillus subtilis; less than 0.03 µg/mL against Escherichia coli [1]; 4 µg/mL (≈ 10.7 µM) against Staphylococcus aureus. Further, the MIC is 32 µg/mL (≈ 85.7 µM) against Micrococcus luteus, 0.12 µg/mL (≈ 0.321 µM) in the test on Escherichia coli [2], 32 µg/mL (≈ 85.7 µM) in test [3] and less than 0.03 µg/mL with Escherichia coli [5]. Moreover, the MNEC in [4] was determined as 1 µg/mL.
Take `CN1CCN(c2cc3c(cc2F)n2c(=O)[nH]c(=O)cc2n3C2CC2)CC1`: the MIC was found to be 8 µg/mL (≈ 22.4 µM) in the test with Klebsiella oxytoca; 32 µg/mL (≈ 89.5 µM) in the test on Pseudomonas aeruginosa; 4 µg/mL (≈ 11.2 µM) with Enterobacter cloacae; 4 µg/mL (≈ 11.2 µM) against Bacillus subtilis; 0.25 µg/mL (≈ 0.7 µM) in the test with Escherichia coli [1]; 16 µg/mL (≈ 44.8 µM) in the test on Staphylococcus aureus. Moreover, the MIC against Micrococcus luteus is more than 32 µg/mL; against Escherichia coli [2], 2 µg/mL (≈ 5.6 µM); in test [3], more than 32 µg/mL; with Escherichia coli [5], 2 µg/mL (≈ 5.6 µM). The MNEC in test [4] amounted to 1 µg/mL.
Regarding `Nn1c(=O)cc2n(C3CC3)c3cc(N4CCNCC4)c(F)cc3n2c1=O`, the MIC with Klebsiella oxytoca amounted to 4 µg/mL (≈ 11.2 µM); in the test on Pseudomonas aeruginosa it was 8 µg/mL (≈ 22.3 µM); against Enterobacter cloacae, 2 µg/mL (≈ 5.58 µM); with Bacillus subtilis it was 4 µg/mL (≈ 11.2 µM); in the test on Escherichia coli [1] it was 0.25 µg/mL (≈ 0.698 µM); with Staphylococcus aureus, 64 µg/mL (≈ 179 µM). Further, the MIC in the test with Micrococcus luteus is more than 64 µg/mL; against Escherichia coli [2], 2 µg/mL (≈ 5.58 µM); in [3], more than 64 µg/mL; in the test with Escherichia coli [5], 1 µg/mL (≈ 2.79 µM). In [4], the MNEC amounted to 0.2 µg/mL.
On to `CCn1c2cc(N3CCNCC3)c(F)cc2c2c(N)ncnc21`, for which the MIC was more than 128 µg/mL with Klebsiella oxytoca; more than 128 µg/mL in the test on Pseudomonas aeruginosa; more than 128 µg/mL in the test on Enterobacter cloacae; 16 µg/mL (≈ 50.9 µM) against Escherichia coli [1]; more than 128 µg/mL against Staphylococcus aureus; more than 128 µg/mL in the test on Escherichia coli [2]. Further, the MIC in [3] was more than 128 µg/mL; in the test with Escherichia coli [5], 64 µg/mL (≈ 204 µM). The compound further came in with an MNEC in [4] of 5 µg/mL.
As to `O=c1cc2n(C3CC3)c3cc(N4CCNCC4)c(F)cc3n2c(=O)[nH]1`, the MIC against Klebsiella oxytoca was 16 µg/mL (≈ 46.6 µM); against Pseudomonas aeruginosa, 32 µg/mL (≈ 93.2 µM); against Enterobacter cloacae it was 8 µg/mL (≈ 23.3 µM); with Bacillus subtilis, 8 µg/mL (≈ 23.3 µM); against Escherichia coli [1], 0.5 µg/mL (≈ 1.46 µM); with Staphylococcus aureus, more than 32 µg/mL. In addition, the MIC in the test with Micrococcus luteus is more than 32 µg/mL; against Escherichia coli [2], 8 µg/mL (≈ 23.3 µM); in the test on Escherichia coli [5], 2 µg/mL (≈ 5.82 µM). For the same compound, the MNEC in test [4] is 0.2 µg/mL.
Take `CN1CCN(c2c(F)cc3c(=O)c(C(=O)O)cn(CCF)c3c2F)CC1` [FLEROXACIN]: the MIC turned out to be 0.12 µg/mL (≈ 0.325 µM) against Klebsiella oxytoca; 0.5 µg/mL (≈ 1.35 µM) against Pseudomonas aeruginosa; 0.12 µg/mL (≈ 0.325 µM) against Enterobacter cloacae; 0.5 µg/mL (≈ 1.35 µM) against Bacillus subtilis; 0.06 µg/mL (≈ 0.162 µM) in the test on Escherichia coli [1]; 2 µg/mL (≈ 5.42 µM) against Staphylococcus aureus. Further, the MIC against Micrococcus luteus is 16 µg/mL (≈ 43.3 µM); against Escherichia coli [2], 0.06 µg/mL (≈ 0.162 µM); in test [3], 32 µg/mL (≈ 86.6 µM); against Escherichia coli [5], 0.12 µg/mL (≈ 0.325 µM).
On to `CCn1c2cc(N3CCN(C)CC3)c(F)cc2n2c(=O)n(O)c(=O)cc12`, for which the MIC in the test on Klebsiella oxytoca came to 4 µg/mL (≈ 11.1 µM); against Pseudomonas aeruginosa, 2 µg/mL (≈ 5.53 µM); against Enterobacter cloacae it was 2 µg/mL (≈ 5.53 µM); with Bacillus subtilis, 8 µg/mL (≈ 22.1 µM); against Escherichia coli [1], 1 µg/mL (≈ 2.77 µM); in the test on Staphylococcus aureus, 16 µg/mL (≈ 44.3 µM). Moreover, the MIC in the test on Micrococcus luteus is 16 µg/mL (≈ 44.3 µM); with Escherichia coli [2], 4 µg/mL (≈ 11.1 µM); in test [3], 16 µg/mL (≈ 44.3 µM); in the test on Escherichia coli [5], 2 µg/mL (≈ 5.53 µM). Also, in test [4], the MNEC came to 1 µg/mL.
For `O=c1cc2n(C3CC3)c3cc(N4CCNCC4)c(F)cc3n2c(=O)n1O`, the minimal inhibitory concentration (MIC) is 1 µg/mL (≈ 2.78 µM) against Klebsiella oxytoca; 2 µg/mL (≈ 5.57 µM) with Pseudomonas aeruginosa; 1 µg/mL (≈ 2.78 µM) against Enterobacter cloacae; 4 µg/mL (≈ 11.1 µM) in the test on Bacillus subtilis; less than 0.25 µg/mL in the test on Escherichia coli [1]; more than 64 µg/mL in the test with Staphylococcus aureus. The MIC against Micrococcus luteus is 8 µg/mL (≈ 22.3 µM); in the test with Escherichia coli [2] it was 2 µg/mL (≈ 5.57 µM); in [3], more than 64 µg/mL; in the test with Escherichia coli [5], less than 0.25 µg/mL. Further, the MNEC in test [4] was 1 µg/mL.
Take `CCn1c2cc(N3CCN(C)CC3)c(F)cc2n2c(=O)nc(N)cc12`: the MIC against Klebsiella oxytoca, with Pseudomonas aeruginosa, in the test with Enterobacter cloacae, against Bacillus subtilis, in the test on Escherichia coli [1] and against Staphylococcus aureus was more than 32 µg/mL in each case. The MIC (against Micrococcus luteus; in the test on Escherichia coli [2]; in test [3]; in the test on Escherichia coli [5]) was more than 32 µg/mL in each case. In addition, the MNEC in test [4] is more than 10 µg/mL.

Source of the values: ChEMBL document CHEMBL1126288, “Pyrimido[1,6-a]benzimidazoles: a new class of DNA gyrase inhibitors” (1992).
